From ChEMBL document CHEMBL4513216, “Probing the Open Global Health Chemical Diversity Library for Multistage-Active Starting Points for Next-Generation Antimalarials” (ACS Infect Dis, 2020) come the findings set out here.

The data set is described as follows: Toxicity liver stage against HepG2, at 10uM. In kind it is cell-based. Also noted: test concentration 10 uM, cell line HepG2-A16-CD81EGFP. The note with it: human, HepG2-A16-CD81EGFP cells; read-out: INHIBITION
In outline:
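Uninfected HepG2-A16-CD81EGFP cells, 3 × 10^3 per well, 1536-well, plated on prespotted compound at 10 μM final, parasite-free screening media added to match infected plates; puromycin 10 μM positive, DMSO 0.5% negative; run in parallel with 48 h PbLuc assay at 37 °C, 5% CO2; viability by CellTiter-Glo luminescence, normalized to controls.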
On to `CCc1n[nH]c(=O)c(C(=O)N2CCSC(C)(C)C2)c1CC`, for which the cytotoxicity at 10 µM was 18.6%.

On to `CC(SCC(=O)N(C)CC(=O)NC1CC1)c1ccccc1F` (stereo unspecified), for which the cytotoxicity at 10 µM is -2.49%. For `O=C(NCc1ccccn1)Nc1ccc2[nH]nnc2c1` the value was 6.77%; for `COc1cccc([C@@H]2CCN(Cc3[nH]nc(C)c3Cl)C[C@H]2O)c1`, -3.26%; for `CN(C)C(=O)[C@@H]1C[C@@H]2CCN(Cc3ccc4c(c3)OCO4)C[C@@H]2O1`, 2.26%. Take `Cc1cccc(NC(=O)[C@@H]2CCCN2Cc2ccc(C#N)cc2F)n1`: the cytotoxicity at 10 µM was -5.64%. On to `O=C(NCCc1ccccn1)Nc1cc(C(F)(F)F)c[nH]c1=O`, for which the cytotoxicity at 10 µM is -6.78%. The value for `Cn1c(CC(=O)O)c(Sc2ccccc2)c2ccccc21` was 4.35%; that for `O=C(C1CCOCC1)N1CC[C@H]2[C@H]1CCN2c1nncs1` was -4.78%; that for `CCOc1ccccc1OCCN(C)Cc1ncnn1CC` was 10.2%. The value for `CN(Cc1ccco1)C[C@H]1OC[C@@H]2CCN(Cc3cccs3)C[C@@H]21` was 8.11%; that for `COC(C)(C)CNC(=O)c1cn(-c2cccc(Cl)c2F)nn1` was 8.83%; that for `CCc1nccn1-c1cncc(C2CCN(C(=O)COC)CC2)n1` was -37.3%.

For the compound `C=C(C)COc1cccc(C(=O)N2CCC3(CCOCC3)CC2)c1`, the cytotoxicity at 10 µM was -47.1%.

For the compound `COc1ccccc1OCc1cc(C(=O)N2CCN[C@H](C)C2)n[nH]1`, the cytotoxicity at 10 µM was -9.09%. For `Cc1ccc(N2C[C@@H]3CCCO[C@@H]3[C@H](N3CCCC3)C2)nn1` the value was 2.96%; for `CCc1cc(N(C)Cc2ncc[nH]2)nc(N2CCOCC2)n1`, -1.61%. Take `CC(OCC1CC1)C(=O)N1CCCN(c2cccnn2)CC1` (stereo unspecified): the cytotoxicity at 10 µM worked out at 8.13%.

With `CCn1c(N)nc2cc(C(=O)NCCNc3ncccc3C)cnc21`, the cytotoxicity at 10 µM is -5.98%.

Consider `CCn1cnnc1C1CCN(C(=O)c2cccc(OC)c2OC)CC1`, for which the cytotoxicity at 10 µM was -7.96%. The value for `COC(=O)C1=NOC(Cc2cc(OC)c3c(c2)OCO3)C1` (stereo unspecified) was 5.82%. For `O=C(CCc1ccc(-c2ccccc2)[nH]1)N1CCCC(n2ccnc2)C1` (stereo unspecified) the value was -15.7%; for `Cc1n[nH]c(C)c1CNCC(O)c1cccc(Cl)c1` (stereo unspecified), 4.91%; for `CS(=O)(=O)N1CCO[C@@H]2CN(C(=O)c3ccnnc3)C[C@@H]2C1`, 5.97%.

As for `Fc1ccc(CN2CCOC(Cn3cncn3)C2)c2ncccc12` (stereo unspecified), the cytotoxicity at 10 µM came to 0.219%. The value for `O=C(c1cnc2n1CCN(Cc1ccccc1)C2)N1CCCC1` was -73.9%; that for `Cc1cnn(CC2CN(CC(=O)Nc3ccnn3C(C)C)CCO2)c1` (stereo unspecified) was -8.06%; that for `Cc1ccc(NC(=O)N2CCC(NC(=O)c3ccc(C)o3)CC2)cc1` was 0.385%.

For `COCCN(Cc1ccco1)Cc1nc(-c2ccsc2)no1`, the cytotoxicity at 10 µM turned out to be 1.02%.

As to `COCC(=O)N1CCC2(CC1)CC(N1CCOCC1)c1ccc(C)cc12` (stereo unspecified), the cytotoxicity at 10 µM was -116%.

For the compound `COCCN1CCC(CN(CC2CCCO2)C(=O)COC)CC1` (stereo unspecified), the cytotoxicity at 10 µM is -21.1%. As for `c1cncc(CN2CCCC(Nc3ncnc4c3CCNCC4)C2)c1` (stereo unspecified), the cytotoxicity at 10 µM was determined as 4.42%. For `CCc1nc(N2CCCN(c3ncccn3)CC2)c2cnn(C)c2n1` the value was 2.22%; for `CN1CCN([C@@H]2CCN(C3CCOCC3)[C@H]2Cc2cnn(C)c2)CC1`, 5.07%; for `C=C(C)COc1cccc(CNCCc2nc(N)cc(O)n2)c1`, -47.1%. The value for `CCC(c1nc(CC(C)C)nn1-c1ccccn1)n1cccn1` (stereo unspecified) was -8.74%; that for `CC(=O)N1CC[C@H]2OCC[C@@H](C(=O)NCc3ccco3)[C@H]2C1` was -81.5%; that for `CC(NCCCn1ccnc1)c1ccc(N2CCCS2(=O)=O)cc1` (stereo unspecified) was -7.49%. For `O=C(Nc1nccs1)N(CCO)Cc1ccsc1` the value was 1.4%; for `O=C(CCc1ccco1)NCC1CCCN1c1cccnn1` (stereo unspecified), -10.8%; for `C[C@@H]1CN(C(=O)c2ccccc2F)C[C@]12CCN(CCN(C)C)C2=O`, 3%.

In the case of `CNS(=O)(=O)c1cc(C(=O)N2CCCCCC2CC(C)C)co1` (stereo unspecified), the cytotoxicity at 10 µM came to 11.2%. For the compound `O=C(c1ccc2nccn2c1)N(CCO)Cc1ccccc1F`, the cytotoxicity at 10 µM turned out to be 5.27%. For the compound `COc1ccc2c(c1)CCCN2C(=O)CN1CCOC(CN(C)C)C1` (stereo unspecified), the cytotoxicity at 10 µM was -2.93%. The value for `Cc1sc(CN)nc1-c1ccccc1` was -2.85%; that for `Cc1ccc(OCCC(=O)N2CCCC(n3nc(C)nc3C)C2)cc1` (stereo unspecified) was -2.15%. The value for `Cc1cccc(C(=O)N2CCc3c(COCC4CC4)cncc3C2)n1` was -80.1%; that for `CNC(=O)NC(=O)C(C)Nc1ccccc1OCCOC` (stereo unspecified) was 2.24%; that for `CCC1CN(c2cnn(C)c(=O)c2Br)CCO1` (stereo unspecified) was -5.09%. The value for `Cn1c(CO)cnc1SC(C(N)=O)c1ccccc1` (stereo unspecified) was -48.8%; that for `COc1ccnc(N2CCN(CC(O)CN3CCOCC3)CC2)n1` (stereo unspecified) was -3.44%; that for `CC1(C(=O)N2CCOCC2)CN(C2CCCCC2)CCO1` (stereo unspecified) was -22.3%.

`CC(=O)Nc1cccc(OCCNC(=O)N(C)Cc2ccco2)c1`: the cytotoxicity at 10 µM was -9.29%. The value for `CCCS(=O)(=O)NC(C)C(=O)NCc1ccnc(N2CCCC2)c1` (stereo unspecified) was -13.6%. With `CC(=O)c1cn(CCC(=O)N[C@H](C(=O)O)C(C)C)c2ccccc12`, the cytotoxicity at 10 µM is 8.86%. The value for `CCc1ccc(OCC(=O)N2CCN(CC)CC2)cc1` was 6.15%.

`CCN(Cc1cnn(C)c1)C[C@H]1CC[C@@H](Cc2ccc(C#N)cc2)O1`: the cytotoxicity at 10 µM is 5.78%. For `CSCc1noc(CNC2CCCC(C)(C)C2)n1` (stereo unspecified) the value was -0.268%. Take `CN(C)c1ccc(C(=O)NCCCc2ccccn2)cn1`: the cytotoxicity at 10 µM was -54%. For `CC1(C)CC(N(Cc2cccnc2)Cc2cccnc2)CC(C)(C)N1` the value was 1.3%; for `Cc1noc(C)c1C(=O)NCc1ccnc(OCC(F)(F)F)c1`, -0.421%. For `COc1ccccc1CNC(C)c1cnc2cc(C)nn2c1C` (stereo unspecified) the value was 8.32%; for `COc1ccc(CNC(C)c2ccc(Cl)cc2)c(OC)c1OC` (stereo unspecified), 7.74%; for `CN(C1CCN(c2ccccn2)CC1)S(=O)(=O)c1ccccc1F`, 14%.

`Cc1nc(CNC(=O)NCC(O)c2cccc(Cl)c2)cs1` (stereo unspecified): the cytotoxicity at 10 µM is -16.1%. For `O=C(Cc1ccccn1)N1CCN2C[C@H](Oc3cncnc3)C[C@H]2C1` the value was -73%; for `CCC(OC)C(=O)N1CCC2(CC1)c1nc[nH]c1CCN2S(C)(=O)=O` (stereo unspecified), -6.6%; for `Cc1cs/c(=N\C(=O)Cn2nc(N3CCOCC3)ccc2=O)[nH]1`, -5.07%. The value for `Cc1cccc(N2CCC(N3CCC4(CCCNC4=O)C3)CC2)c1C` (stereo unspecified) was -5.66%; that for `CCOc1ccnc(N2CCN(C(=O)c3ccoc3C)CC2)n1` was -0.463%. As to `Cc1nn(C)cc1-c1ccnc(N(C)Cc2noc(C(C)C)n2)n1`, the cytotoxicity at 10 µM came to 1.41%. For `NC(=O)NC(CC(=O)N1CCc2sccc2C1)c1ccccc1F` (stereo unspecified), the cytotoxicity at 10 µM worked out at 3.5%. The value for `Cc1cnn(CC(=O)N2CCC3(CCC(=O)N(CC(C)O)C3)CC2)c1` (stereo unspecified) was 3.05%. For `CCNC(=O)CN(CC)C(=O)Cc1csc(C(C)C)n1` the value was 1.29%.

For `CN(Cc1cn2c(n1)CN(C1CCOC1)CC2)Cc1ccco1` (stereo unspecified), the cytotoxicity at 10 µM is -2.15%. For the compound `COCCCC1(CO)CCCN(Cc2cccc(C#N)c2)C1` (stereo unspecified), the cytotoxicity at 10 µM was 4.16%.

On to `COc1cccc(C(=O)N2CCCCC2c2nccs2)c1OC` (stereo unspecified), for which the cytotoxicity at 10 µM is -14.4%.

As for `Cc1cccnc1[C@H](C)NC(=O)Cc1cc2c(cc1Cl)OCCO2`, the cytotoxicity at 10 µM was -8.26%. The value for `O=C(CS(=O)(=O)c1ccccc1Cl)NC1CCCCNC1=O` (stereo unspecified) was -13.2%; that for `Cc1cnc(CCN(C)C(=O)c2cccc(C)c2O)s1` was -2.48%. For `Fc1cnc(N2CC[C@@H]3O[C@H](COCc4ccccn4)CC[C@@H]32)nc1` the value was 2.9%; for `CCOc1ncccc1C(=O)N(C)C1CCN(c2ccccn2)CC1`, -18.7%; for `Cc1cc2c(=O)n3c(nc2s1)CCN(C(=O)c1cn(C)nc1C)CC3`, -22.6%.

Consider `Fc1cnc(N2CCOC3(CCN(Cc4ccsc4)CC3)C2)nc1`, for which the cytotoxicity at 10 µM was found to be 2.6%.

Regarding `O=C(c1cnccn1)N1CCN(c2ccnc3ccsc23)CC1`, the cytotoxicity at 10 µM was determined as 12.6%. With `COCC(NC(=O)c1cnc(-c2ccncc2)nc1)c1ccnn1C` (stereo unspecified), the cytotoxicity at 10 µM was -13.1%. The value for `CN(C)CCN1C(=O)CC[C@@H]2[C@H]1CCN2C(=O)c1ccc(C#N)cc1` was -7.82%.

As for `COc1ccccc1OCc1cc(C(=O)N2CCC(NC(C)=O)C2)n[nH]1` (stereo unspecified), the cytotoxicity at 10 µM is -4.26%. The value for `C=C(C)COc1ccc(C(=O)NCCn2c(C)cc(C)nc2=O)cc1` was -4.83%; that for `CC(NCCCC#N)c1ccc(S(C)(=O)=O)c(F)c1` (stereo unspecified) was 6.96%.

With `Cc1c[nH]c(CN(C)C(=O)[C@@]23CNC[C@@H]2CN(c2ncccn2)C3)n1`, the cytotoxicity at 10 µM is -2.4%. For `CN(C)c1ccc(CNC2=NCCCN2)cc1` the value was -39.9%; for `O=C(c1ccccc1)C1CCN(Cc2cc3c(cc2O)CCC3)CC1`, 24.2%; for `CCNC(=O)[C@@H]1C[C@@H](N)CN1C(=O)CCc1ccc(C)c(C)c1`, 2.72%. For `Cc1ccc(OCCCSC2=NCCN2)cc1` the value was -9.66%; for `CC(C)OCCCNS(=O)(=O)c1ccc2c(c1)NC(=O)C(C)O2` (stereo unspecified), 0.893%.
